Results on two molecules are retold here after ChEMBL document CHEMBL1649116, “Chloroquine is grossly overdosed and overused but well tolerated in Guinea-bissau” (Antimicrob Agents Chemother, 2009).

Data set [1] is filed under the species Homo sapiens. Description: Toxicity in malaria patient assessed as vomiting on day 1 after treatment at quartile 1 of compound concentration. Format: organism-based. Particulars: in vivo. The method in brief:
(§1)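 Mothers or guardians were questioned at each follow-up visit about the child's symptoms and drug intake. Children were grouped into quartiles by whole-blood chloroquine concentration 1 day after the end of treatment. Symptom frequency is given as n/N (%), and vomiting duration in days. Trend across quartiles was tested with the nonparametric test for trend.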

For data set [2], the species on record is Homo sapiens. Description: Toxicity in malaria patient assessed as vomiting on day 1 after treatment at quartile 2 of compound concentration. Format: organism-based. The note with it: in vivo. The method in brief: as §1
Data set [3] is filed under the species Homo sapiens. Kind of data set: Toxicity in malaria patient assessed as vomiting on day 1 after treatment at quartile 3 of compound concentration. Type of data set: organism-based. The note with it: in vivo. Summed up: as §1
The species entered for data set [4] is Homo sapiens. Kind of data set: Toxicity in malaria patient assessed as vomiting on day 1 after treatment at quartile 4 of compound concentration. Type of data set: organism-based. The note with it: in vivo. Summed up:
as §1

The species named for data set [5] is Homo sapiens. Kind of data set: Toxicity in malaria patient assessed as diarrhea on day 1 after treatment at quartile 1 of compound concentration. Particulars: in vivo. Format: organism-based. The method in brief:
as §1

The species entered for data set [6] is Homo sapiens. Description: Toxicity in malaria patient assessed as diarrhea on day 1 after treatment at quartile 2 of compound concentration. Type of data set: organism-based. The note with it: in vivo. Summed up: as §1
The species named for data set [7] is Homo sapiens. Kind of data set: Toxicity in malaria patient assessed as diarrhea on day 1 after treatment at quartile 3 of compound concentration. Particulars: in vivo. Type of data set: organism-based. Summed up: as §1
The species named for data set [8] is Homo sapiens. Kind of data set: Toxicity in malaria patient assessed as diarrhea on day 1 after treatment at quartile 4 of compound concentration. Particulars: in vivo. Format: organism-based. Summed up: as §1
Data set [9] is filed under the species Homo sapiens. Description: Toxicity in malaria patient assessed as duration of vomiting at quartile 1 of compound concentration. Type of data set: organism-based. Particulars: in vivo. Summed up: as §1
The species named for data set [10] is Homo sapiens. Kind of data set: Toxicity in malaria patient assessed as duration of vomiting at quartile 2 of compound concentration. Format: organism-based. Particulars: in vivo. Summed up: as §1
Data set [11] is filed under the species Homo sapiens. Kind of data set: Toxicity in malaria patient assessed as duration of vomiting at quartile 3 of compound concentration. Type of data set: organism-based. The note with it: in vivo. The method in brief: as §1
The species entered for data set [12] is Homo sapiens. Description: Toxicity in malaria patient assessed as duration of vomiting at quartile 4 of compound concentration. Type of data set: organism-based. The note with it: in vivo. The method in brief: as §1
Data set [13] in a line: Plasma protein binding in healthy human. Type of data set: ADME, cell-free. Particulars: read-out: PPB.
The nature of data set [14]: Drug level in malaria patient whole blood on day 4. Type of data set: ADME, tissue-based. Particulars: human, read-out: Drug uptake. Summed up:
(§2)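 Observational study of 102 children in Guinea-Bissau given chloroquine unsupervised under routine prescribing, usually split into two to three daily doses of 6.6 mg kg−1. Whole blood was drawn 1, 4 and 14 days after the last reported dose for chloroquine and desethylchloroquine analysis. Values are medians with interquartile range, in nM.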

The nature of data set [15]: Drug level in malaria patient whole blood on day 1. Type of data set: ADME, tissue-based. Particulars: human, read-out: Drug uptake. Summed up:
as §2

Data set [16] in a line: Drug level in malaria patient whole blood on day 14. Format: ADME, tissue-based. Particulars: human, read-out: Drug uptake. Summed up:
as §2

Data set [17] can be described thus: Volume of distribution in malaria patient. Type of data set: ADME, organism-based. Particulars: human, in vivo.
A short description of data set [18]: Drug level in malaria patient whole blood assessed as desethychloroquine level on day 1. Type of data set: ADME, tissue-based. The note with it: human, read-out: Drug uptake. The method in brief:
as §2

Data set [19] can be described thus: Drug level in malaria patient whole blood assessed as desethychloroquine level on day 4. Type of data set: ADME, tissue-based. Particulars: human, read-out: Drug uptake. The method in brief:
as §2

The nature of data set [20]: Drug level in malaria patient whole blood assessed as desethychloroquine level on day 14. Type of data set: ADME, tissue-based. Particulars: human, read-out: Drug uptake. The method in brief:
as §2

The structures appear in SMILES notation.

A word on the Vd: it is a proportionality between amount in the body and measured concentration, not a real space. A lower Vd goes with little distribution into tissue. As to `CCN(CC)CCCC(C)Nc1ccnc2cc(Cl)ccc12` (stereo not given) [CHLOROQUINE], the Activity in the data set listed under Homo sapiens [1] came to 25%; in the data set filed under Homo sapiens [2] it was 24%; in the data set listed under Homo sapiens [3], 14%; in the data set listed under Homo sapiens [4], 8%; in the data set filed under Homo sapiens [5], 42%; in the data set filed under Homo sapiens [6], 64%. In addition, the Activity in the data set listed under Homo sapiens [7] was found to be 33%; in the data set listed under Homo sapiens [8], 21%. The Time in the data set filed under Homo sapiens [9] is 1.4 days; in the data set listed under Homo sapiens [10], 1.1 days; in the data set listed under Homo sapiens [11], 0.5 days; in the data set filed under Homo sapiens [12], 0.5 days. The fraction unbound in data set [13] was found to be 0.5. Besides, the concentration turned out to be 626 nM in data set [14], 894 nM in data set [15] and 204 nM in data set [16]. For the same molecule, the Vd in data set [17] is > 100 L/kg.

Turning to `CCNCCCC(C)Nc1ccnc2cc(Cl)ccc12` (stereo not given) [DESETHYLCHLOROQUINE], the concentration in [18] worked out at 638 nM; in data set [19] it was 446 nM; in [20], 181 nM.
